Data published in ChEMBL document CHEMBL3259807, “Structure-activity relationships of pyrazole derivatives as potential therapeutics for immune thrombocytopenias” (Bioorg Med Chem, 2014).

What was measured:
[1] = Basic dissociation constant, pKa of the compound at 10 mM; type: physicochemical
[2] = Distribution coefficient, log D of the compound at 10 mM at pH 7.4 by pH-metric method; type: physicochemical; conditions: octanol/water
PBMC [3] = test: Inhibition of human PBMC-induced phagocytosis of antibody-opsonized RBC at 5 uM incubated for 1 hr prior to RBC addition measured after 2 hrs by phase-contrast microscopy; type: functional
In short: (§1)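 Ficoll-isolated human PBMC cultured overnight (10% FBS, 37 °C, 5% CO2). 7×10^5 cells adhered 1 h on chamber slides, then non-adherent cells removed. Compound or IVIg was added for 1 h, media aspirated, and anti-D-opsonized human R2R2 RBCs added for 2 h. Slides were methanol-fixed and read by phase-contrast, counting ≥100 monocytes for the phagocytosis index. Results are normalized to vehicle (100% phagocytosis). Screen at 5 µM; titration 0.5–100 µM.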

PBMC [4] = test: Induction of apoptosis in human PBMC assessed as apoptotic index at 10 uM after 1 hr by Annexin V/propidium iodide staining-based FACS analysis relative to IVIg; type: cell-based; conditions: in the assay text read “relative to vehicle” for “relative to IVIg”
In short: (§2)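 Ficoll-isolated human PBMC cultured overnight in 10% FBS medium, 37 °C, 5% CO2. After 1 h adherence, non-adherent cells removed, and the rest were exposed to compound at 10 and 100 µM for 1 h. Cells were then scraped and stained with Annexin V-APC plus PI (1 µg/mL) for flow cytometry. AI = fold increase in % apoptotic cells (Annexin V+ and Annexin V+/PI+) over vehicle.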

PBMC [5] = test: Induction of apoptosis in human PBMC assessed as apoptotic index at 100 uM after 1 hr by Annexin V/propidium iodide staining-based FACS analysis relative to IVIg; type: cell-based; conditions: in the assay text read “relative to vehicle” for “relative to IVIg”; in short: as §2
[6] = Acidic dissociation constant, pKa of the compound at 10 mM; type: physicochemical
PBMC [7] = test: Inhibition of human PBMC-induced phagocytosis of antibody-opsonized RBC incubated for 1 hr prior to RBC addition measured after 2 hrs by phase-contrast microscopy; type: functional, cell-based; in short: as §1

pKa at 10000 µM [1] | logD at 10000 µM [2] | pKa at 10000 µM [6] | Compound | inhibition at 5 µM (PBMC [3]) [%] | Ratio (PBMC [4]) | Ratio (PBMC [5]) | IC50 (PBMC [7]) [µM]
2.5 | 1.3 | – | Cc1cc(CCc2cc(C)nn2-c2ccccc2)n(-c2ccccc2)n1 | 14 | 1 | 0.9 | –
4.8 | 3.2 | – | Cc1cc(SSc2cc(C)nn2-c2ccccc2)n(-c2ccccc2)n1 | 45 | 1 | 5.4 | –
2.2 | -1.6 | – | Cc1cc(OCCOc2cc(C)nn2-c2ccccc2)n(-c2ccccc2)n1 | 4 | 1 | 1 | –
3.4 | 4 | – | Cc1cc(Oc2c(N)c(C)nn2-c2ccccc2)n(-c2ccccc2)n1 | 2 | 1.2 | 1 | –
2.2 | 5 | – | Cc1cc(CNCc2cc(C)nn2-c2ccccc2)n(-c2ccccc2)n1 | 20 | 1.1 | 0.9 | –
2.7 | 2.2 | – | Cc1cc(COc2cc(C)nn2-c2ccccc2)n(-c2ccccc2)n1 | 16 | 1.1 | 0.9 | –
2.1 | 5.3 | – | Cc1cc(COc2cc(C)nn2-c2ccccc2)n(Cc2ccccc2)n1 | 0 | 1.1 | 1 | –

Further lines, the compound ahead of its results:

Compound | pKa at 10000 µM [1] | logD at 10000 µM [2] | pKa at 10000 µM [6] | inhibition at 5 µM (PBMC [3]) [%] | Ratio (PBMC [4]) | Ratio (PBMC [5]) | IC50 (PBMC [7]) [µM]
Cc1cc(COc2cc(C)nn2C2CCCC2)n(-c2ccccc2)n1 | 2.7 | 1.7 | – | 17 | 0.9 | 1.2 | –
Cc1cc(OCc2cc(C)nn2-c2ccccc2)n(CC2CCCCC2)n1 | 3.6 | 4.3 | – | 45 | 1 | 1.1 | –
Cc1cc(OCc2cc(C)nn2-c2ccccc2)n(CCN)n1 | 2.5 | 5 | – | 33 | 1.1 | 1 | –
Cc1cc(OCc2cc(C)nn2-c2ccccc2)[nH]n1 | 2.4 | 2.9 | 12.5 | 6 | 1 | 1 | –
Cc1cc(COc2cc(C)nn2-c2ccc([N+](=O)[O-])cc2)n(-c2ccccc2)n1 | 2 | 3.7 | – | 16 | 0.8 | 0.8 | –
Cc1nn(-c2ccccc2)c(S)c1C(=O)c1ccccc1 | 2.9 | -0.3 | 10.3 | 0 | 2 | 1.6 | –
Cc1cc(O)n(Cc2cc(C)nn2-c2ccccc2)n1 | 2.3 | 4.3 | 8.4 | 58 | 1.2 | 1.3 | 14
Cc1nn(-c2ccccc2)c(SSc2c(C(=O)c3ccccc3)c(C)nn2-c2ccccc2)c1C(=O)c1ccccc1 | 3.2 | 8 | – | 32 | 0.8 | 1 | –
Cc1nn(-c2ccccc2)c(S)c1C(=O)c1ccno1 | – | – | – | – | – | – | 250
Cc1cc(OCC2CCCN2Cc2ccccc2)n(-c2ccccc2)n1 (stereo unspecified) | 2.4 | 4.5 | – | 15 | 1.1 | 0.9 | –
Cc1cc(OCc2cc(C)nn2-c2ccccc2)n(CC(=O)O)n1 | 7.3 | 1.2 | 3.4 | 10 | 1.1 | 1.2 | –
